Active and inactive are the calls of the source. The calls are words filed in the database; no cut-off is given here.
What was measured:
Translocator protein [1] = target: T1, Translocator protein (Rattus norvegicus, UniProt P16257); experiment: In vitro displacement of [3H]PK11195 from the peripheral benzodiazepine receptor (PBR) in rat cortex
Translocator protein [2] = target: T1, Translocator protein; experiment: In vitro binding affinity (pIC50) was tested against peripheral benzodiazepine receptor (PBR) in rat.
[3] = target: Translocator protein (Rattus norvegicus) (UniProt P16257); experiment: In vitro binding affinity (pIC50) for peripheral benzodiazepine receptor (PBR) in rat (inactive)
In short: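 Male CD rat cerebral cortex, stored at -80°C, homogenized in ice-cold 50 mM PBS pH 7.4 with 100 mM NaCl and washed by centrifugation. Membranes used at 2.3 mg tissue per sample with 1 nM [3H]PK11195 for 120 min at 4°C, then filtered on GF/B and counted by scintillation. Nonspecific binding defined with 1 µM PK11195. IC50 from curve fitting of 6 concentrations.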

T1 sequence (P16257 whole entry, looked up): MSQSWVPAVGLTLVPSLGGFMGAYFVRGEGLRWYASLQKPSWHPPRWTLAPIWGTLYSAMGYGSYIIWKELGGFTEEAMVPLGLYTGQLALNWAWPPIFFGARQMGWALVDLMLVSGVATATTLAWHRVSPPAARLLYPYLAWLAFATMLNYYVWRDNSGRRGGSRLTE
Translocator protein (Rattus norvegicus), sequence (P16257 whole entry, looked up): as above

Structure (SMILES) | IC50 (Translocator protein [1]) | IC50 (Translocator protein [2]) | Log IC50 [3]
Cc1c(C(=O)N(C)Cc2ccc(Cl)cc2)nc2ccccc2c1-c1ccccc1F | 3.4 nM | 3.39 nM | –
O=C1c2nc(-c3ccccc3)c3ccccc3c2C=CCN1Cc1ccccc1 | 45 nM | 45.7 nM | –
CCC(C)N(C)C(=O)c1nc2ccccc2c(-c2ccccc2F)c1C (stereo not given) | 2.9 nM | 2.88 nM | –
Cc1c(C(=O)N(C)Cc2ccc(Cl)cc2)nc2ccccc2c1-c1ccccc1 | 9.8 nM | 9.77 nM | –
CCC(C)NC(=O)c1nc2ccccc2c(-c2ccccc2F)c1C (stereo not given) | 13 nM | 12.9 nM | –
CN(Cc1ccccc1)C(=O)c1nc2ccccc2c2c1OCCc1ccccc1-2 | 10 nM | 10 nM | –
COc1ccc(N(C)C(=O)c2nc3ccccc3c(-c3ccccc3)c2C)cc1 | 8.8 nM | 8.71 nM | –
Cc1c(C(=O)N(C)Cc2ccccc2)nc(-c2ccccc2)c2ccccc12 | 3.1 nM | 3.09 nM | –
CCC(C)NC(=O)c1nc(-c2ccccc2)c2ccccc2c1C (stereo not given) | 550 nM | 550 nM | –
CCC(C)N(C)C(=O)c1nc(-c2ccccc2)c2ccccc2c1C (stereo not given) | 11 nM | 11.2 nM | –
Cc1c(C(=O)NCc2ccc(Cl)cc2)nc2ccccc2c1-c1ccccc1F | 270 nM | 269 nM | –
CN(Cc1ccccc1)C(=O)c1nc2ccccc2c2c1CCc1ccccc1-2 | 8.9 nM | 8.91 nM | –

Second part, the compound after the results:

IC50 (Translocator protein [1]) | IC50 (Translocator protein [2]) | Log IC50 [3] | Structure (SMILES)
1700 nM | 1700 nM | – | Cc1c(C(=O)NCc2ccc(Cl)cc2)nc2ccccc2c1-c1ccccc1
> 10000 nM | – | – | O=C1c2nc3ccccc3c(-c3ccccc3)c2CN1Cc1ccccc1
1200 nM | 1200 nM | – | CCC(C)N1CCCc2c(nc3ccccc3c2-c2ccccc2)C1=O (stereo not given)
810 nM | 813 nM | – | CCCCC1c2c(nc3ccccc3c2-c2ccccc2)C(=O)N1Cc1ccccc1 (stereo not given)
490 nM | 490 nM | – | CCC(C)N1CC=Cc2c(nc(-c3ccccc3)c3ccccc23)C1=O (stereo not given)
2.1 nM | 2.09 nM | – | Cc1c(C(=O)N(C)Cc2ccccc2)nc2ccccc2c1-c1ccccc1
1200 nM | 1200 nM | – | Cc1c(C(=O)NCc2ccccc2)nc2ccccc2c1-c1ccccc1
> 10000 nM | – | inactive | CCC(C)N1Cc2c(nc3ccccc3c2-c2ccccc2)C1=O (stereo not given)
620 nM | 617 nM | – | CCC(C)N1Cc2c(nc(-c3ccccc3)c3ccccc23)C1=O (stereo not given)
2.1 nM | 2.09 nM | – | CCC(C)N(C)C(=O)c1nc2ccccc2c(-c2ccccc2)c1C (stereo not given)
780 nM | 794 nM | – | CCC(C)N1CCCc2c(nc(-c3ccccc3)c3ccccc23)C1=O (stereo not given)
> 10000 nM | – | – | CCC(C)N1Cc2c(nc3ccccc3c2-c2ccccc2F)C1=O (stereo not given)
170 nM | 170 nM | – | O=C1c2nc3ccccc3c(-c3ccccc3)c2CCCN1Cc1ccccc1
230 nM | 229 nM | – | CCC(C)NC(=O)c1nc2ccccc2c(-c2ccccc2)c1C (stereo not given)
6.4 nM | 6.46 nM | – | Cc1c(C(=O)N(C)c2ccc(Cl)cc2)nc2ccccc2c1-c1ccccc1
480 nM | 479 nM | – | O=C1c2nc(-c3ccccc3)c3ccccc3c2CN1Cc1ccccc1
> 10000 nM | – | – | CN1CCCc2c(nc3ccccc3c2-c2ccccc2)C1=O

Reference: ChEMBL document CHEMBL1130141, “Mapping the peripheral benzodiazepine receptor binding site by conformationally restrained derivatives of 1-(2-chlorophenyl)-N-methyl-N-(1-methylpropyl)-3- isoquinolinecarboxamide (PK11195)” (J Med Chem, 1997)
